Bioassay records from PubChem.
XiGFP reactiv: activators of inactive X chromosome reactivation, primary screen, imaging, XiGFP fibroblasts, GFP high-content imaging, set 2; activation, % at 7.58 µM; 0.055% of 360,000 active; XiGFP mouse fibroblasts, % GFP-positive cells imaging, 3 d; cells co-treated with 5-aza-dC sensitizer; scaled so ellipticine positive control = 100%;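 active = mean normalized replicate activation at least 10% and every replicate at or above 10%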;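 also: 0% = median of on-plate neutral control wells and 100% = ellipticine 6 µM median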
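material = 68-5-11 XiGFP fibroblast line | medium = DMEM plus 5-aza-dC sensitizer | schedule = 3 days compound exposure | benchmarks = positive control ellipticine, 6 µM final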
ARNT TACC3 PPI: disruptors of ARNT/TACC3 protein interaction, primary screen, biochemical, AlphaScreen, single concentration; AlphaScreen His-ARNT PAS-B/GST-TACC3 binding, luminescence; TACC3 fragment carries E629A point mutation; inhibition, % at 9.99 µM; 0.66% of 390,000 active; AID 623870, 2012;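 active = mean inhibition of replicates at least 50% and at least half of replicates each reaching 50%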;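 also: 0% = complete ARNT plus TACC3 wells and 100% = ARNT alone without TACC3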
SR-BI DiI inh: inhibitors of SR-BI mediated HDL lipid uptake, primary screen, ldlA[mSR-BI] cells, fluorescence, single point | ldlA[mSR-BI] CHO cells, DiI-HDL uptake fluorescence, 3 h | Scavenger receptor class B member 1 (Mus musculus), Q61009 | 0.96% of 320,000 active | inhibition, % at 12.5 µM;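 active = mean replicate inhibition of at least 70% and a set share of replicates each scoring 70 or more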;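 also: 0% = median of neutral control wells and 100% = median of positive control wells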
NSD2 inh: NSD2 histone methyltransferase inhibitors, primary screen, biochemical, AlphaScreen, single concentration, set 2 | 0.54% of 310,000 active | inhibition, % at 12.5 µM | NSD2 peptide methylation, 120 min | AID 743445, 2014; in the data active = inhibition above about 50%
SR-BI uptake up: activators of SR-BI mediated DiI-HDL uptake, primary screen, ldlA[mSR-BI] CHO cells, DiI fluorescence | 0.096% of 320,000 active | activation, % at 12.5 µM | 3 h; 100 = double the neutral-control signal | AID 504775, 2011;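 active = mean replicate activation of at least 60% and every replicate at or above 60%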;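 also: 0% = median plate neutral-control signal and 100% = twice that signal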
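Test system: SR-BI-overexpressing, LDLR-lacking CHO cells; Also added: labelled HDL, 10 µg/mL; Measured by: bottom-read cell fluorescence after medium removal, ex 550/em 595 nm; Timing: 3 h uptake period with compound, 37 °C; Buffer or medium: F12, 0.5% BSA, 25 mM HEPES; Doses: single compound concentration, delivered by pin transfer.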
HGIII-sPLA2 inh: human group III sPLA2 inhibitors, primary screen, biochemical, QFRET, BODIPY PC-A2 liposome substrate; 0.56% of 370,000 active; AID 743126, 2013; Group 3 secretory phospholipase A2 (Homo sapiens), Q9NZ20; QFRET BODIPY PC-A2 liposome hydrolysis, fluorescence; inhibition, % at 12.2 µM;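 active = inhibition above mean plus 3 SD of compounds lying within the high and low control bounds, cut at about 19% in these data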;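 also: 0% = median of test compound wells and 100% = no enzyme DMSO wells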
AlphaScreen ctr: AlphaScreen signal interference compounds, dose response, artefact control for ARNT-TACC3 interaction inhibitor project, biochemical, luminescence, cherry-pick | AC50, µM (highest dose often 68 µM), without a hit: at the top dose activity change, negative = signal decrease | 50% of 1,200 active | shares compounds with ARNT TACC3 PPI | His-ARNT PASB-GST AlphaScreen artifact counter-screen;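 active = every separate test run was called active for a drop in luminescence, with AC50 within twice the top valid dose, actives reach about 71 µM in these data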
Numbers without * were called inactive; · = no result given; + = active, no number; [ ] = remark or other dose. A selection: hits, their analogues and other compounds. The true share with any hit is near 2%.

SMILES	XiGFP reactiv	ARNT TACC3 PPI	SR-BI DiI inh	NSD2 inh	SR-BI uptake up	HGIII-sPLA2 inh	AlphaScreen ctr
c1ccc(-c2ccc(SCc3cccnc3)nn2)nc1	0	58*	-11	21	11	3	14µM*
COc1cc(OC)cc(C(=O)Oc2c(CN3CCOCC3)cc(Cl)c3cccnc23)c1	0	41*	-6	2	6	-4	-38%
Cc1nnc(NC(=O)CSc2nnc(CNC(=O)c3ccc(S(=O)(=O)N(C)C)cc3)o2)s1	0	63*	9	-3	-9	7	-2%
CCc1c(C)nc(Nc2nc(C)c3ccc(OC)cc3n2)[nH]c1=O	·	51*	8	1	-8	9	-37%
COc1ccc(OCCSc2nnc3sc4ccccc4n23)cc1	·	4	-8	0	8	-9	·
Cc1cc(=O)n2ccccc2c1C#N	·	-1	-25	1	25	0	·
Brc1ccc(OCc2nc(-c3ccccn3)n[nH]2)cc1	·	58*	-4	1	4	-11	22µM*
Cc1ccc(NC(=O)COC(=O)CCC(=O)c2cccs2)c(Br)c1	0	-3	-20	-2	20	-14	·
COc1ccc(NC(=S)Nc2ccc3nc(C)c(C)nc3c2)cc1	·	5	4	25	-4	6	·
O=C(N/N=C/c1ccc(OC(=O)c2ccc(Br)cc2)cc1)c1ccncc1	0	-2	·	1	·	3	·
O=C(N[C@H]1CC[C@@H](CCn2cc(-c3ccccn3)nn2)O[C@@H]1CO)c1ccncc1	1	66*	·	·	·	·	31µM*
O=C(O)C1(Nc2ccc(Cl)cc2)CCCC1	0	-30	-7	2	7	-3	·
COc1cccc(/C=N/NC(=O)CNC(=O)c2cccnc2)c1O	0	59*	-6	-5	6	9	2%
C[C@H](Nc1nc(-c2ccccn2)nnc1-c1ccccc1)C1CCCCC1	·	·	·	·	·	·	2.6µM*
CC1(C(=O)NS(=O)(=O)c2ccc(F)cc2F)CCN1C(=O)Cc1cccc2ccccc12 (configuration not stated)	0	·	·	-2	·	-11	·
O=C(NCCN1CCOCC1)[C@@]1(CCS(=O)(=O)c2ccccc2)COC(c2ccc(OCCCO)cc2)=N1	·	-15	·	·	·	·	·
O=C(c1ccco1)[C@@H]1[C@@H]2C(=O)N(c3ccccc3)C(=O)[C@@H]2C2c3ccccc3C=CN21 (some centres not stated)	·	41*	-2	·	2	-17	-34%
O=C(c1ccc(S(=O)(=O)NCc2ccco2)cc1)N1CCN(c2ccc(F)cc2)CC1	0	1	27	-2	-27	3	·
COc1ccc2c3c(n(C)c2c1)[C@@H](CO)NCC31CN(CC2CCOCC2)C1	0	·	·	·	·	·	·
O=C(NCCc1ccccc1)c1ccc(=O)[nH]c1	·	+	-13	0	13	0	-5%
CCOc1ccc(N2C(=O)Nc3ccc(Br)cc3C2(O)C(=O)NCCN(C)C)cc1 (configuration not stated)	0	7	-25	-2	25	-2	·
Cc1cc2cc3c(cc2nc1SCC(=O)OC(C)C)OCCO3	·	-17	47	·	-47	2	·
Cc1ccccc1CN(CC1CCC(C(=O)O)CC1)C(=S)Nc1ccccc1F (configuration not stated)	0	-8	4	-1	-4	1	·
O=C(N[C@@H]1CC[C@H](CCn2cc(-c3ccccn3)nn2)O[C@H]1CO)c1ccccc1	0	76*	·	·	·	·	60µM*
c1cc(-c2ccsc2)n2ccnc2c1	0	·	·	-1	·	10	·
SMILES	XiGFP reactiv	ARNT TACC3 PPI	SR-BI DiI inh	NSD2 inh	SR-BI uptake up	HGIII-sPLA2 inh	AlphaScreen ctr
CC(C)c1ccc(O)c(NC(=O)c2ncn[nH]2)c1	·	31*	-18	1	18	-48	-7%
CNC[C@H]1Oc2cc(Br)ccc2S(=O)(=O)N([C@H](C)CO)C[C@@H]1C	0	0	·	·	·	·	·
Cc1cc(C)n2nc(-c3cccc(Br)c3)cc2n1	0	51*	15	-2	-15	2	8%
C[C@H](O)C#Cc1ccc2c(c1)O[C@@H](CN(C)Cc1ccccn1)[C@@H](C)CN([C@H](C)CO)S2(=O)=O	0	18	·	·	·	·	·
Cc1nc(Nc2cccc(C(C)O)c2)c2nnn(Cc3ccc(F)cc3)c2n1 (configuration not stated)	0	-2	54	-4	-54	-5	·
CCOc1cc2c(C#N)c(N3CCCC3)nc(N)c2c(N)n1	0	1	20	·	-20	0	·
O=C(Nc1cccc(F)c1)N1CC(=O)N2[C@H](C1)[C@H](c1ccc(-c3ccc(F)cc3)cc1)[C@@H]2CO	0	·	·	·	·	·	·
Cc1ccc(C2=CSC3=NS(=O)(=O)CCN23)cc1	0	50*	9	-2	-9	4	-8%
O=C(Nc1cccnc1)c1cnn2c(C(F)F)cc(C3CC3)nc12	·	11	4	2	-4	1	·
Cc1cccc(Oc2nc(-c3ccccn3)nc3ccccc23)c1	0	65*	-4	2	4	4	-18%
CC1(C)Cc2ccccc2C(Nn2cnnc2)=N1	·	0	-13	3	13	2	·
O=C(N/N=C/c1ccccn1)C1CC1	·	-12	0	-2	0	4	·
O=C(O)c1cn[nH]c1-n1cnnn1	·	61*	-18	43	18	3	-9%
Oc1ccccc1C(Nc1nccs1)c1ccc2cccnc2c1O (configuration not stated)	2	61*	·	·	·	18	12µM*
O=S(=O)(N[C@@H]1CC[C@@H](CCn2cc(-c3ccccn3)nn2)O[C@H]1CO)c1cccc(F)c1	0	91*	·	·	·	·	60µM*
N#CCC(=O)Nc1ccc(C(=O)OCC(=O)c2c[nH]c3ccccc23)cc1	1	-9	22	0	-22	-84	·
O=C(C1CCCC1)N1C[C@@H]2[C@H](c3ccccc31)[C@H](CO)N2C(=O)Cc1ccccn1	0	51*	·	·	·	·	-12%[42 µM]
O=C(Nc1nnc(-c2ccco2)o1)c1ccc(S(=O)(=O)N2CCCC2)cc1	0	45	-2	-2	2	-5	·
CC1CCN(C(=O)Cn2nnc(-c3cccs3)n2)CC1	0	-6	-19	0	19	0	·
